Test results reported in ChEMBL document CHEMBL1130202, “Biologically active heteroarotinoids exhibiting anticancer activity and decreased toxicity” (J Med Chem, 1997).

System: CC-B
Test: Relative transcriptional activation activity relative to t-RA
Type: functional, Homo sapiens
Method in brief: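 CC-B reporter cells (CC-1 cervical line carrying a CAT gene under a RARE with a tk promoter) were seeded at 4×10^5 cells/well in MEM with nonessential amino acids, pyruvate and 10% FBS, the serum lots having negligible t-RA by HPLC. Triplicate cultures were screened at 10^-6 M with 0.1% DMSO final. After 48 h, CAT activity ([3H]acetyl-CoA) per mg protein was taken as treated/control and expressed relative to t-RA. Average of three experiments.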

Compound | Relative activity
C/C(=C\c1ccc(C(=O)O)cc1)c1ccc2c(c1)C(C)(C)CS2 | 56
CCOC(=O)c1ccc(OC(=O)c2ccc3c(c2)C(C)(C)CCN3C)cc1 | 54
CCOC(=O)c1ccc(/C=C(\C)c2ccc3c(c2)CC[C@@H](CC)[S+]3[O-])cc1 (stereo partly specified) | 35.8
CC1(C)CCOc2ccc(C(=O)Oc3ccc(/C=N\N=C(/N)S)cc3)cc21 | 33
CC(/C=C/C=C(\C)c1ccc2c(c1)C(C)(C)CS2)=C\C(=O)O | 50
C/C(=C\c1ccc(C(=O)O)cc1)c1ccc2c(c1)C(C)(C)CO2 | 46
CCOC(=O)c1ccc(OC(=O)c2ccc3c(c2)C(C)(C)CCO3)cc1 | 40
CCOC(=O)c1ccc(/C=C(\C)c2ccc3c(c2)C(C)(C)CCO3)cc1 | 35.7
COC(=O)c1ccc(C(=O)Oc2c(C)cc3c(c2C)C(C)(C)CC(=O)O3)cc1 | 29
CCOC(=O)c1ccc(/C=C(\C)c2ccc3c(c2)C(C)(C)CCS3)cc1 | 51
CCCCCCCCC1CCc2cc(/C(C)=C/c3ccc(C(=O)OCC)cc3)ccc2S1 (stereo unspecified) | 43
